Laboratory results published in ChEMBL document CHEMBL2407008, “Synthesis and biological evaluation of a new series of highly functionalized 7'-homo-anhydrovinblastine derivatives” (J Med Chem, 2013).
Active and inactive are the calls of the source. The rule behind the calls is not given here.

Assays:
[1] = tested on: HUVEC; test: Cytotoxicity against HUVEC after 72 hrs by resazurin assay; format: cell-based; settings: Homo sapiens
Method in brief: (§1)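 Cells were seeded at 2.5 × 10^3/well, cultured 24 h, then given compound in DMSO (<0.1%) at several concentrations for 72 h. Media: RPMI 1640/10% FCS for K562 and HCT116; DMEM/10% FCS for U87-MG; EGM2 with growth factors and 2% FCS for HUVEC. Resazurin was added for 1.5 h and fluorescence read (ex 560/em 590 nm). IC50 is the 50% fluorescence drop versus untreated cells. Run in triplicate.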

[2] = Cytotoxicity against human U87MG cells after 72 hrs by resazurin assay; format: functional, cell-based, U-87MG ATCC; settings: U-87 MG; method in brief: as §1
[3] = tested on: K562; test: Cytotoxicity against human K562 cells after 72 hrs by resazurin assay; format: functional, cell-based; settings: K562, 72 h; method in brief: as §1
[4] = tested on: HCT-116; test: Cytotoxicity against human HCT116 cells after 72 hrs by resazurin assay; format: functional, cell-based; settings: HCT-116, 72 h; method in brief: as §1
[5] = Inhibition of sheep brain tubulin polymerization by UV spectrophotometric analysis; parameters: species or system Ovis aries
Method in brief: (§2)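 Sheep brain tubulin was mixed with compound in DMSO at 0 °C, then warmed to 37 °C. Assembly was followed as optical density at 350 nm. Maximum assembly rate was compared with a drug-free sample, and IC50 was derived from several concentrations. Vinorelbine IC50 was measured the same day on the same tubulin preparation.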

[6] = species on record: Ovis aries; test: Ratio of compound IC50 to vinorelbine IC50 for sheep brain tubulin polymerization; method in brief: as §2
[7] = Cell cycle arrest in human U87MG cells assessed as accumulation at G2/M phase at >50 nM after 24 hrs by propidium iodide staining-based flow cytometric analysis; format: functional; settings: U-87MG ATCC
Method in brief: (§3)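 U87-MG glioblastoma cells grown in DMEM with 10% FCS and L-glutamine, 37 °C, 5% CO2. Exponentially growing cells were treated for 24 h at two concentrations, or with DMSO. Cells were harvested, dissociated, PBS-washed, fixed in cold 70% ethanol and kept at −20 °C overnight. Staining used propidium iodide with RNase for 30 min, followed by flow-cytometric cell-cycle profiling.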

[8] = tested on: K562; test: Cell cycle arrest in human K562 cells assessed as accumulation at G2/M phase at >50 nM after 24 hrs by propidium iodide staining-based flow cytometric analysis; format: functional
Method in brief: (§4)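 K562 cells grown in RPMI 1640 with 10% FCS and 1% glutamine, 37 °C, 5% CO2. Exponentially growing cells were exposed for 24 h to compound at two concentrations, or to DMSO. Cells were then harvested, PBS-washed, fixed in cold 70% ethanol (30 min, +4 °C) and held at −20 °C overnight. DNA was stained with propidium iodide plus RNase for 30 min, and the profile was read by flow cytometry.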

[9] = Cell cycle arrest in human U87MG cells assessed as accumulation at G2/M phase at 50 nM after 24 hrs by propidium iodide staining-based flow cytometric analysis; format: functional; settings: U-87MG ATCC; method in brief: as §3
[10] = tested on: K562; test: Cell cycle arrest in human K562 cells assessed as accumulation at G2/M phase at 50 nM after 24 hrs by propidium iodide staining-based flow cytometric analysis; format: functional; method in brief: as §4
[11] = Cell cycle arrest in human U87MG cells assessed as accumulation at G2/M phase at >5 nM after 24 hrs by propidium iodide staining-based flow cytometric analysis; format: functional; settings: U-87MG ATCC; method in brief: as §3
[12] = tested on: K562; test: Cell cycle arrest in human K562 cells assessed as accumulation at G2/M phase at >10 nM after 24 hrs by propidium iodide staining-based flow cytometric analysis; format: functional; method in brief: as §4
[13] = Cell cycle arrest in human U87MG cells assessed as accumulation at G2/M phase at 5 nM after 24 hrs by propidium iodide staining-based flow cytometric analysis; format: functional; settings: U-87MG ATCC; method in brief: as §3
[14] = tested on: K562; test: Cell cycle arrest in human K562 cells assessed as accumulation at G2/M phase at 10 nM after 24 hrs by propidium iodide staining-based flow cytometric analysis; format: functional; method in brief: as §4

Compound | IC50 [1] [nM] | IC50 [2] [nM] | IC50 [3] [nM] | IC50 [4] [nM] | IC50 [5] [nM] | further results
CCC1=C[C@@H]2CN(C1)/C(C(=O)OC)=C(/C(=O)OC)Cc1c([nH]c3ccccc13)[C@@](C(=O)OC)(c1cc3c(cc1OC)N(C)[C@H]1[C@@](O)(C(=O)OC)[C@H](OC(C)=O)[C@]4(CC)C=CCN5CC[C@]31[C@@H]54)C2 | 100 | 700 | 1000 | 500 | 6000 | 
CCC1=C[C@@H]2CN(C1)/C(C(=O)NC(C)(C)C)=C(/C(=O)OC)Cc1c([nH]c3ccccc13)[C@@](C(=O)OC)(c1cc3c(cc1OC)N(C)[C@H]1[C@@](O)(C(=O)OC)[C@H](OC(C)=O)[C@]4(CC)C=CCN5CC[C@]31[C@@H]54)C2 | 25 | 25 | 50 | 60 | 10400 | 
CCC1=C[C@@H]2CN(C1)C[C@H](C(=O)OCc1ccccc1)Cc1c([nH]c3ccccc13)[C@@](C(=O)OC)(c1cc3c(cc1OC)N(C)[C@H]1[C@@](O)(C(=O)OC)[C@H](OC(C)=O)[C@]4(CC)C=CCN5CC[C@]31[C@@H]54)C2 |  |  |  |  | > 100000 | 
CCC1=C[C@@H]2CN(C1)[C@H](C(=O)NC(C)C)[C@H](C(=O)OC)Cc1c([nH]c3ccccc13)[C@@](C(=O)OC)(c1cc3c(cc1OC)N(C)[C@H]1[C@@](O)(C(=O)OC)[C@H](OC(C)=O)[C@]4(CC)C=CCN5CC[C@]31[C@@H]54)C2 | 150 | 20 | 60 | 100 | 500 | Ratio IC50 [6]: 0.6
C=CCNC(=O)/C1=C(\C(=O)OC)Cc2c([nH]c3ccccc23)[C@@](C(=O)OC)(c2cc3c(cc2OC)N(C)[C@H]2[C@@](O)(C(=O)OC)[C@H](OC(C)=O)[C@]4(CC)C=CCN5CC[C@]32[C@@H]54)C[C@@H]2C=C(CC)CN1C2 | 2000 | 3000 | 1000 | 1800 | 3700 | 
CCC1=C[C@@H]2CN(C1)C[C@H](C(=O)OC)Cc1c([nH]c3ccccc13)[C@@](C(=O)OC)(c1cc3c(cc1OC)N(C)[C@H]1[C@@](O)(C(=O)OC)[C@H](OC(C)=O)[C@]4(CC)C=CCN5CC[C@]31[C@@H]54)C2 | 8 | 7 | 15 | 18 | 2500 | Activity [7]: Active; Activity [8]: Active; Activity [9]: Active; Activity [10]: Active
CCC1=C[C@@H]2CN(C1)[C@H](C(=O)OC)[C@H](C(=O)OC)Cc1c([nH]c3ccccc13)[C@@](C(=O)OC)(c1cc3c(cc1OC)N(C)[C@H]1[C@@](O)(C(=O)OC)[C@H](OC(C)=O)[C@]4(CC)C=CCN5CC[C@]31[C@@H]54)C2 | 2.5 | 1.5 | 5 | 6 | 8600 | Activity [11]: Active; Activity [12]: Active; Activity [13]: Active; Activity [14]: Active
C=CCNC(=O)[C@@H]1[C@H](C(=O)OC)Cc2c([nH]c3ccccc23)[C@@](C(=O)OC)(c2cc3c(cc2OC)N(C)[C@H]2[C@@](O)(C(=O)OC)[C@H](OC(C)=O)[C@]4(CC)C=CCN5CC[C@]32[C@@H]54)C[C@@H]2C=C(CC)CN1C2 | 25 | 10 | 50 | 45 | 4900 | 
CCC1=C[C@@H]2CN(C1)/C(C(=O)NC(C)C)=C(/C(=O)OC)Cc1c([nH]c3ccccc13)[C@@](C(=O)OC)(c1cc3c(cc1OC)N(C)[C@H]1[C@@](O)(C(=O)OC)[C@H](OC(C)=O)[C@]4(CC)C=CCN5CC[C@]31[C@@H]54)C2 | 700 | 350 | 1500 | 2500 | 1600 | Ratio IC50 [6]: 2
CC[C@]1(O)C[C@@H]2CN(CCc3c([nH]c4ccccc34)[C@@](C(=O)OC)(c3cc4c(cc3OC)N(C)[C@H]3[C@@](O)(C(=O)OC)[C@H](OC(C)=O)[C@]5(CC)C=CCN6CC[C@]43[C@@H]65)C2)C1 [VINBLASTINE] | 0.8 | 1 | 7 | 3.5 | 2100 | 
CCC1=C[C@@H]2CN(C1)[C@H](C(=O)NC(C)(C)C)[C@H](C(=O)OC)Cc1c([nH]c3ccccc13)[C@@](C(=O)OC)(c1cc3c(cc1OC)N(C)[C@H]1[C@@](O)(C(=O)OC)[C@H](OC(C)=O)[C@]4(CC)C=CCN5CC[C@]31[C@@H]54)C2 | 70 | 80 | 250 | 300 | 1100 | Ratio IC50 [6]: 1.7
CCOC(=O)[C@@H]1Cc2c([nH]c3ccccc23)[C@@](C(=O)OC)(c2cc3c(cc2OC)N(C)[C@H]2[C@@](O)(C(=O)OC)[C@H](OC(C)=O)[C@]4(CC)C=CCN5CC[C@]32[C@@H]54)C[C@@H]2C=C(CC)CN(C2)C1 |  |  |  |  | > 100000 | 
CCOC(=O)/C1=C/N2CC(CC)=C[C@H](C2)C[C@](C(=O)OC)(c2cc3c(cc2OC)N(C)[C@H]2[C@@](O)(C(=O)OC)[C@H](OC(C)=O)[C@]4(CC)C=CCN5CC[C@]32[C@@H]54)c2[nH]c3ccccc3c2C1 |  |  |  |  | > 100000 | 
CCC1=C[C@@H]2CN(/C=C(/C(=O)OCc3ccccc3)Cc3c([nH]c4ccccc34)[C@@](C(=O)OC)(c3cc4c(cc3OC)N(C)[C@H]3[C@@](O)(C(=O)OC)[C@H](OC(C)=O)[C@]5(CC)C=CCN6CC[C@]43[C@@H]65)C2)C1 |  |  |  |  | > 100000 | 
CCC1=C[C@@H]2CN(/C=C(/C(=O)OC)Cc3c([nH]c4ccccc34)[C@@](C(=O)OC)(c3cc4c(cc3OC)N(C)[C@H]3[C@@](O)(C(=O)OC)[C@H](OC(C)=O)[C@]5(CC)C=CCN6CC[C@]43[C@@H]65)C2)C1 | 250 | 700 | 500 | 500 | 18000 | 
CCC1=C[C@@H]2CN(C1)Cc1c([nH]c3ccccc13)[C@@](C(=O)OC)(c1cc3c(cc1OC)N(C)[C@H]1[C@@](O)(C(=O)OC)[C@H](OC(C)=O)[C@]4(CC)C=CCN5CC[C@]31[C@@H]54)C2 [VINORELBINE] | 2 | 2 | 20 | 35 | 700 | 
CCC1=C[C@@H]2CN(C1)[C@H](C(=O)NCc1ccccc1)[C@H](C(=O)OC)Cc1c([nH]c3ccccc13)[C@@](C(=O)OC)(c1cc3c(cc1OC)N(C)[C@H]1[C@@](O)(C(=O)OC)[C@H](OC(C)=O)[C@]4(CC)C=CCN5CC[C@]31[C@@H]54)C2 | 60 | 70 | 75 | 200 | 2700 | 
CCC1=C[C@@H]2CN(C1)/C(C(=O)NCc1ccccc1)=C(/C(=O)OC)Cc1c([nH]c3ccccc13)[C@@](C(=O)OC)(c1cc3c(cc1OC)N(C)[C@H]1[C@@](O)(C(=O)OC)[C@H](OC(C)=O)[C@]4(CC)C=CCN5CC[C@]31[C@@H]54)C2 | 40 | 10 | 80 | 250 | 10400 | 
